Measured values collected from several papers.
Lines come from different studies, so protocols differ.
Target: Serine/threonine-protein kinase Nek6 (NEK6, Homo sapiens, UniProt Q9HC98)

Structure (SMILES) | assay | conditions | measurement | value
N#CCCc1ccc2c(c1)-c1[nH]c3ccc([N+](=O)[O-])cc3c1CC(=O)N2 | cell-free assay | 0.5 µM | remaining signal | 101%
Nc1ncnc2occ(-c3ccc(NC(=O)Nc4cc(C(F)(F)F)ccc4F)cc3)c12 | cell-free assay, inhibitor | 20 µM | remaining signal | 0.15%
COc1cc2ncnc(Nc3ccc(Oc4ccccc4)cc3C)c2cc1OC | enzyme activity, inhibitor | 1 µM | inhibition | -8%
Cc1ccc(NC(=O)c2ccc(C)c(C(F)(F)F)c2)cc1C#Cc1nn(C2CCC(O)CC2)c2ncnc(N)c12 (stereo not shown) | cell-free assay | 10 µM | remaining signal | 98%
C[C@H](c1ccnc(Nc2nc3ccc(-c4cc(N(C)C)ncn4)cc3[nH]2)c1)N1CCN(C(=O)CC(F)(F)F)CC1 | cell-free assay, competition with immobilised ligand | 0.1 µM | remaining binding | 83%
CCN(CC)CCNC(=O)c1c(C)[nH]c(/C=C2\C(=O)Nc3ccc(F)cc32)c1C | enzyme activity, inhibitor | 0.3 µM | inhibition | -14%
CCOCCn1cc(C(=O)Nc2ccc(-n3nc(-c4cccnc4)cc3C(F)(F)F)cn2)ccc1=O | cell-free assay, competition with immobilised ligand | 1 µM | remaining binding | 96%
COc1cc(/C=C/C(=O)CC(=O)/C=C/c2ccc(O)c(OC)c2)ccc1O | enzyme activity, inhibitor | 1 µM | activity vs control | 97%
Cc1cc(-n2nc(Cc3cc(F)cc(C(F)(F)F)c3)nc2C)ccc1C(N)=O | cell-free assay, competition with immobilised ligand | 1 µM | remaining binding | 95%
FC(F)(F)Oc1cccc(-c2cnc3ccc(-c4ccncc4)nn23)c1 | enzyme activity, inhibitor, radiometric | 5 µM | activity vs control | 93%
CO[C@@H](C)c1c(Nc2ccc([C@H](N(C)C(=O)C3CCS(=O)(=O)CC3)C(F)(F)F)cc2)cnc2cc(Cl)nn12 | cell-free assay, competition with immobilised ligand | 1 µM | remaining binding | 97%
CNC(=O)c1cc(Oc2ccc(NC(=O)Nc3ccc(Cl)c(C(F)(F)F)c3)cc2)ccn1 | enzyme activity, inhibitor | 0.3 µM | inhibition | -13%
O=C1Nc2ccc(Cl)cc2C1=Cc1cc(Cl)c(O)c(Cl)c1 | cell-free assay | 0.5 µM | remaining signal | 104%
